The record followed here is ChEMBL document CHEMBL3399927, “Identification of novel inhibitors of Aurora A with a 3-(pyrrolopyridin-2-yl)indazole scaffold” (Bioorg Med Chem, 2015).

Data set [1] deals with Cell division cycle 7-related protein kinase (Homo sapiens) (UniProt O00311). Briefly: Inhibition of CDC7 (unknown origin).
Data set [2] deals with Glycogen synthase kinase-3 beta (Homo sapiens) (UniProt P49841). Briefly: Inhibition of GSK3beta (unknown origin) at 1 ug/ml relative to control.
For data set [3], the target named is Cyclin-dependent kinase 2 (Homo sapiens) (UniProt P24941). Briefly: Inhibition of CDK2 (unknown origin) at 1 ug/ml relative to control.
Data set [4] concerns the target T1, Inhibitor of nuclear factor kappa-B kinase subunit beta (Homo sapiens) (UniProt O14920).
T1 sequence (whole entry): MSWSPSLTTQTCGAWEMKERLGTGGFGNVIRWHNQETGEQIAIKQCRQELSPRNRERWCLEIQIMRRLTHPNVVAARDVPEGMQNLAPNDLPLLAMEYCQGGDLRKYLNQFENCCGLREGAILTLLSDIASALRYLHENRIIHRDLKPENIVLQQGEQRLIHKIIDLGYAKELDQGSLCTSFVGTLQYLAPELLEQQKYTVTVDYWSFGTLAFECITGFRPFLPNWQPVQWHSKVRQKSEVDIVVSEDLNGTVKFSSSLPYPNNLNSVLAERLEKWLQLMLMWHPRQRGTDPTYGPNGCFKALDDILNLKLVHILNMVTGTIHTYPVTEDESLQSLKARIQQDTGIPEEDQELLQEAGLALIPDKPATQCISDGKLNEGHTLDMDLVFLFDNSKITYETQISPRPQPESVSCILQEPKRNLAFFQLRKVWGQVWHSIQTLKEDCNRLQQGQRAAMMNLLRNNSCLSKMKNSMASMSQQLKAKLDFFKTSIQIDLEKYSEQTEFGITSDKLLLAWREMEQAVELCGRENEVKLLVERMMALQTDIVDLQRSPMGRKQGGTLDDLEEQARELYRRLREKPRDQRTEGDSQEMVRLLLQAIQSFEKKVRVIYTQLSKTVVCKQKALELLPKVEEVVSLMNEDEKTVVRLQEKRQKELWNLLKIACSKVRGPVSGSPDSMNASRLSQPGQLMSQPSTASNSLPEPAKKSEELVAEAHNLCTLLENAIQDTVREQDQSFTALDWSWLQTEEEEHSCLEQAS
Briefly: Inhibition of IKKbeta (unknown origin) at 1 ug/ml relative to control.

For data set [5], the system named is HCT-116. As to the kind of experiment: Ratio of taxol IC50 to compound IC50 for human HCT116 cells. It is filed as functional.
The target in data set [6] is T2, Serine/threonine-protein kinase Chk1 (Homo sapiens) (UniProt O14757).
T2 sequence (whole entry): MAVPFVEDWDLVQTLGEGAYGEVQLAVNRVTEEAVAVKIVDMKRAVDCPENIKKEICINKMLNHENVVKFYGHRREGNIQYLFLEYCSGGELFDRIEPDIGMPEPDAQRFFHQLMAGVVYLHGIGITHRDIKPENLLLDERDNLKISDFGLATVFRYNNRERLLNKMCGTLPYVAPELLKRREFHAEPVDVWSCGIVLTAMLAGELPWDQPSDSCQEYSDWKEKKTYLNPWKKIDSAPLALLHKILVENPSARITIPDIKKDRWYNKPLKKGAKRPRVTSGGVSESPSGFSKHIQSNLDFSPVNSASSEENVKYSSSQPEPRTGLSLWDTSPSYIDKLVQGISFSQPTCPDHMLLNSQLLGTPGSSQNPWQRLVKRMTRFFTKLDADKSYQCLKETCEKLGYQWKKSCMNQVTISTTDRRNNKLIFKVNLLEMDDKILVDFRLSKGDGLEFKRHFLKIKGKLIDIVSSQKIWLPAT
As to the kind of experiment: Inhibition of CHK1 (unknown origin) at 1 ug/ml relative to control. The procedure, abridged: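 Fixed-concentration screen at 1 µg/mL using the luminescent ADP-Glo assay.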

Data set [7] concerns the target Dual specificity mitogen-activated protein kinase kinase 1 (Homo sapiens) (UniProt Q02750). As to the kind of experiment: Inhibition of MEK1 (unknown origin) at 1 ug/ml relative to control.
Data set [8] deals with Serine/threonine-protein kinase B-raf (Homo sapiens) (UniProt P15056). Briefly: Inhibition of BRAF (unknown origin) at 1 ug/ml relative to control.
Data set [9] in a line: Antiproliferative activity against human SMMC7721 cells after 72 hrs by MTT assay. It is filed as functional, cell-based. Particulars: SMMC-7721, 72 h. The method, boiled down:
(§1)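 Cells grown in RPMI-1640 with heat-inactivated 10% FBS, penicillin 100 units/mL and streptomycin 100 μg/mL, at 37 °C under 20% O2, 5% CO2. Compounds dissolved in DMSO at 10.0 mg/mL (stock), then diluted. Cells were plated for 24 h, exposed to a range of concentrations for 72 h, and viability was read by MTT. IC50 is 50% absorbance inhibition versus control cells; means of three experiments.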
A general note: Tetrazolium assays rely on reduction of a dye to a coloured formazan, in cell work by metabolically active cells.

Data set [10] concerns the target Protein kinase C (PKC) (Homo sapiens) (UniProt O94806+P41743+P17252+P05129+Q05655+P05771+Q05513+Q02156+P24723+Q15139+Q04759). Briefly: Inhibition of PKC (unknown origin) at 1 ug/ml relative to control. The procedure, abridged:
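Fixed-concentration screen at 1 µg/mL with a Z'-LYTE kinase assay kit.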

Another data set relates to A549. Briefly: Antiproliferative activity against human A549 cells after 72 hrs by MTT assay. It is filed as functional, cell-based. Particulars: A549, 72 h.
A short description of data set [11]: Antiproliferative activity against human HL60 cells after 72 hrs by MTT assay. It is filed as functional, cell-based. The following applies: HL-60, 72 h. The procedure, abridged:
as §1

In data set [12] the test system is HCT-116. As to the kind of experiment: Induction of apoptosis in human HCT116 cells at 200 nM after 24 hrs by FACS analysis relative to control. In kind it is functional. Background: In flow cytometry, cells or beads pass a laser one at a time.
A short description of data set [13]: Antiproliferative activity against human HCT116 cells after 72 hrs by MTT assay. In kind it is functional, cell-based. The following applies: HCT-116, 72 h. The method, boiled down:
as §1

Data set [14] addresses T3, Aurora kinase A (Homo sapiens) (UniProt O14965).
T3 sequence (whole entry): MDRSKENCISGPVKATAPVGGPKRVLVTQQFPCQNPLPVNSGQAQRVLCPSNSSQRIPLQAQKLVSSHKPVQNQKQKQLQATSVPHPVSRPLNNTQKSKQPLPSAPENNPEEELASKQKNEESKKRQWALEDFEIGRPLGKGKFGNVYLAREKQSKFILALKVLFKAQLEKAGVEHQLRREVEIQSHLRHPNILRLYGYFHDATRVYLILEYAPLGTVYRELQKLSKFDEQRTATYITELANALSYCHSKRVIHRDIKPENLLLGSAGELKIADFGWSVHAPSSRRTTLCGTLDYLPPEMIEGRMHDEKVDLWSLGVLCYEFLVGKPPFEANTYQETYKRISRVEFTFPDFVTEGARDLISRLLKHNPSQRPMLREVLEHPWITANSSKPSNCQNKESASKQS
Briefly: Inhibition of human full length Aurora A at 1 ug/ml by Z'-LYTE assay.

The subject of the next data set is KB. As to the kind of experiment: Antiproliferative activity against human KB cells after 72 hrs by MTT assay. In kind it is functional, cell-based. The method, boiled down:
as §1

Data set [15] in a line: Apparent permeability across apical to basolateral side in MDCK cells by HPLC. In kind it is ADME, cell-based, Canis lupus familiaris. The following applies: dog.
The nature of data set [16]: Cell cycle arrest in human HCT116 cells assessed as accumulation at G2/M phase at 200 nM after 24 hrs by FACS analysis. It is filed as functional, cell-based. The following applies: HCT-116.
The next data set concerns the target T4, Aurora kinase A (Homo sapiens, UniProt O14965).
T4 sequence (O14965 whole entry): T3 sequence (whole entry)
As to the kind of experiment: Inhibition of human full length Aurora A by Z'-LYTE assay.

Data set [17] can be described thus: Cell cycle arrest in human HCT116 cells assessed as accumulation at G2/M phase after 24 hrs by FACS analysis. Particulars: HCT-116. In kind it is functional, cell-based.

By IC50 is commonly meant the concentration that gives 50% inhibition. A higher IC50 goes with weaker potency. Broadly, the inhibition is how much of the control response was suppressed. Read a high inhibition as a response far below the control. In general, Papp A→B refers to how fast a substance crosses the layer from the apical side.

Active and inactive are the calls of the source. The rule behind the calls is not given here.

Glycogen synthase kinase-3 beta (Homo sapiens), sequence (P49841 whole entry, looked up): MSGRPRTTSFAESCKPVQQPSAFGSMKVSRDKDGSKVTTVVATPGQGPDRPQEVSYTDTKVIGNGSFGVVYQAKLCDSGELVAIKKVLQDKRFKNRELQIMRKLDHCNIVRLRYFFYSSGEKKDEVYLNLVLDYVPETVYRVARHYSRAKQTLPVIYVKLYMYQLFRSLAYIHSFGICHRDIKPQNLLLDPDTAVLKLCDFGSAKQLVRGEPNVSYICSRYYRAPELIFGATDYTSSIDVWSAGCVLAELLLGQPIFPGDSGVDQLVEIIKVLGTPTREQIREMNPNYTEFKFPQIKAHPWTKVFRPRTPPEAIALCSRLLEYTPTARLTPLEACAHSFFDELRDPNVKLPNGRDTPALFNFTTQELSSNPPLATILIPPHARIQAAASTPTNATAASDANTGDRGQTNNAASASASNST
Serine/threonine-protein kinase B-raf (Homo sapiens), sequence (P15056 whole entry): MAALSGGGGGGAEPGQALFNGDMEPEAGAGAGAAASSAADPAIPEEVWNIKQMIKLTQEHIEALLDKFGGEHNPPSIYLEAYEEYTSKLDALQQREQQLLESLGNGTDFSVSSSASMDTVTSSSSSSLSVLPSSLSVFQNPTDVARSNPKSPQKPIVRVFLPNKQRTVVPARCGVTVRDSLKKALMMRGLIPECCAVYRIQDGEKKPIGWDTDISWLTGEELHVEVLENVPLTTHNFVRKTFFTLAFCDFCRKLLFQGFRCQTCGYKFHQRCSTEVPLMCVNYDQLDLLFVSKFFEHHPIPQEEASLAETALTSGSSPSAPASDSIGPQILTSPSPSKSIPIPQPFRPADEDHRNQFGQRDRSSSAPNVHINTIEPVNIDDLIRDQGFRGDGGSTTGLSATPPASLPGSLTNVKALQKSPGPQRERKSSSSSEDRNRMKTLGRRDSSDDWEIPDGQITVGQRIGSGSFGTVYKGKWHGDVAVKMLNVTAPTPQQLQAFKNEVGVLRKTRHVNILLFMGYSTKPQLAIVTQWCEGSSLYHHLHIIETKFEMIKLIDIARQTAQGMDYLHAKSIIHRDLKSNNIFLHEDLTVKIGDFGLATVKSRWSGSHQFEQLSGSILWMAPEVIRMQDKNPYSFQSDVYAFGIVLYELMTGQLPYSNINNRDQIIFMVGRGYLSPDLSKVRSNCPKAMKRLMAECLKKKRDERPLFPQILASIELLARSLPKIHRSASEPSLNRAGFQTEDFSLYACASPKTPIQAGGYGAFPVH
Dual specificity mitogen-activated protein kinase kinase 1 (Homo sapiens), sequence (Q02750 whole entry): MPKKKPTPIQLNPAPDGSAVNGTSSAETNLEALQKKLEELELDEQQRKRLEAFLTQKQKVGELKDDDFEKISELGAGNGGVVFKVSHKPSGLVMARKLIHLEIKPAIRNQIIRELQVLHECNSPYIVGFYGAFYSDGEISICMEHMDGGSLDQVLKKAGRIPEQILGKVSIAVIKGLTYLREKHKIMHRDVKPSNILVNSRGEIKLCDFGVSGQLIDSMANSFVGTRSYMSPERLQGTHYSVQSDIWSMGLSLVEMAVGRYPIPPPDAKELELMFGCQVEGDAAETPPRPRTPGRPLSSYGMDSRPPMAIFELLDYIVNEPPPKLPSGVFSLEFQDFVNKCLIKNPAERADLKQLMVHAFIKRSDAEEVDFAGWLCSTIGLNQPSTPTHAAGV
Cell division cycle 7-related protein kinase (Homo sapiens), sequence (O00311 whole entry, looked up): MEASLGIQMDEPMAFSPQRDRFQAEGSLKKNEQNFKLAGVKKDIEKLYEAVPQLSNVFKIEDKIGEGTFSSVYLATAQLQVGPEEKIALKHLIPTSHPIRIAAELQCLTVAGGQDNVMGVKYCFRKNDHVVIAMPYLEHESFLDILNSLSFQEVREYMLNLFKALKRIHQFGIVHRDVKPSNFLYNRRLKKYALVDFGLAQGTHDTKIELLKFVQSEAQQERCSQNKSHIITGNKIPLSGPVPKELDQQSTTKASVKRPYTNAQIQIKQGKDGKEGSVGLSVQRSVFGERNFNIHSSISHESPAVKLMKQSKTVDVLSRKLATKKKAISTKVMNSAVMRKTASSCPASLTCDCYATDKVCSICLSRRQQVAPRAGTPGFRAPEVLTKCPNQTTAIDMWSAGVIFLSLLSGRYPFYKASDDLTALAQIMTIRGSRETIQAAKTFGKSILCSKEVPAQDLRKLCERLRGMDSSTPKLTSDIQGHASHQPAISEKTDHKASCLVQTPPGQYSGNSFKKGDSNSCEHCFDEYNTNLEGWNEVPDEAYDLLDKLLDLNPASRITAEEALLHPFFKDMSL

`N#Cc1ccc2c(-c3cc4cc(CN5CCOCC5)ccc4[nH]3)n[nH]c2c1` registered an IC50 in data set [1] of 11 nM.
With `CN(C(=O)Nc1ccccc1)c1ccc2[nH]c(-c3n[nH]c4ccccc34)cc2n1`, the inhibition in [2] came out at 19.3%; in [3] it was 13.8%; in data set [4], 0.55%; in data set [6], 20.5%; in [7] it was 6.64%; in data set [8], 16.4%. The inhibition in [10] was 0.62%; in [14], 75.4%. In addition, in the data set with HCT-116 [5], the “Ratio IC50” value amounted to 3. Also, the half-inhibitory concentration (IC50) in [9] came out at 280 nM; with A549, 1430 nM; in [11], 8.3 nM; in [13], 1.3 nM; in the data set with KB, 32 nM; on Aurora kinase A, 519 nM. In addition, the Activity in the data set with HCT-116 [12] is 25.4%; in data set [17] it was “Dose-dependent effect”. For the same compound, the Papp A→B in data set [15] came to 6.07 ×10⁻⁶ cm/s. Also, the outcome in data set [16] was Active.
With `CN(C(=O)c1ccccc1)c1ccc2[nH]c(-c3n[nH]c4ccccc34)cc2n1`, the inhibition in [2] stood at 18.6%; in data set [3], 28.2%; in [4] it was 8.06%; in data set [6] it was 8.3%; in [7], 3.85%; in data set [8], 11.7%. In addition, the inhibition in [10] stood at 5.4%; in [14], 95.8%. Further, the IC50 in data set [9] is 12500 nM; with A549, 13800 nM; in [11] it was 4850 nM; in data set [13], 10600 nM; in the data set with KB, 8580 nM; at Aurora kinase A it was 32 nM. Also, the apical-to-basolateral permeability (Papp A→B) in [15] is 2.07 ×10⁻⁶ cm/s.
In the case of `CN(C(=O)c1ccc(Cl)cc1)c1ccc2[nH]c(-c3n[nH]c4ccccc34)cc2n1`, the inhibition in data set [2] was determined as 27.8%; in [3] it was 35.5%; in [4] it was 0.94%; in [6], 1%; in data set [7], 1.98%; in data set [8], 14.4%. Moreover, the figures for the inhibition in data set [10] and in [14] were 10.6% and 95%, respectively. Besides, the IC50 in [9] was found to be 2420 nM; in the data set with A549, 2220 nM; in [11] it was 450 nM; in [13] it was 3000 nM; in the data set on KB, 630 nM; at Aurora kinase A, 46 nM. Moreover, in [15], the Papp A→B is 3.95 ×10⁻⁶ cm/s.
